This passage reports Drug uptake results from ChEMBL document CHEMBL3232832, “Derivatives of dibenzothiophene for positron emission tomography imaging of α7-nicotinic acetylcholine receptors” (J Med Chem, 2013).

Holding throughout (assay type): ADME, organism-based
The subject of data set [1] is Striatum. Kind of data set: Drug uptake in CD-1 mouse striatum at 0.07 mCi, iv after 90 mins co-administered with SSR180711. The settings on record: in vivo, 1.5 h. The gist of the method:
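Male CD-1 mice. [18F]tracer (0.07 mCi, SA 7900 mCi/µmol, 0.2 mL) co-injected i.v. with blocker at 0 (vehicle), 0.02, 0.2, 1 or 3 mg/kg. Blocker dissolved in saline:alcohol 9:1, pH 5.5. Brain regions harvested at 90 min and gamma-counted. %ID/g, mean ± SD, n=3 per dose; ANOVA versus controls.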

The subject of data set [2] is Striatum. Kind of data set: Drug uptake in CD-1 mouse striatum at 70 uCi, iv followed by compound washout by gamma-counting analysis. The settings on record: in vivo. The gist of the method: (§1)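 Male CD-1 mice (25–30 g) given [18F]radioligand i.v. into a lateral tail vein (70 µCi, 8000–12000 mCi/µmol, in 0.2 mL saline). Killed by cervical dislocation at various times, three per time point. Brains dissected on ice; regions weighed and gamma-counted with injectate standards. Result as %ID/g.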

For another data set, the system named is Thalamus. Kind of data set: Drug uptake in CD-1 mouse thalamus at 70 uCi, iv followed by compound washout by gamma-counting analysis. The settings on record: in vivo. The gist of the method:
as §1

On to `O=S1(=O)c2cc(N3CCN4CCC3CC4)ccc2-c2cccc([18F])c21`, for which the Drug uptake result is on record as “Not Active” with Striatum [1], “Active” in the data set on Striatum [2] and “Active” with Thalamus.
